Measured values taken from ChEMBL document CHEMBL1137139, “Synthesis of potent taxoids for tumor-specific delivery using monoclonal antibodies” (Bioorg Med Chem Lett, 2004).

Experiments:
Assay type in all cases: functional, cell-based
A549 [1] = test: Concentration of compound that Compound was tested for its cytotoxicity by inhibiting the growth of A-549 cell line after 72 h; settings: Homo sapiens, A549, 72 h
Summary of the method: (§1)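 Human cancer cell lines were exposed to the compound continuously for 72 h, and growth inhibition was measured. IC50 was taken as the concentration that inhibits 50% of cell-line growth.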

MCF7 = test: Compound was tested for its cytotoxicity by inhibiting the growth of MCF-7 cell line after 72 h; settings: Homo sapiens, MCF7, 72 h
A549 [2] = test: Compound was tested for its cytotoxicity by inhibiting the growth of A-549 cell line after 72 h; settings: Homo sapiens, A549, 72 h
A-431 = test: Cytotoxic effect on A431 cell proliferation after 72 hr; settings: Homo sapiens, A-431, 72 h; summary of the method: as §1
A549 [3] = test: Concentration of compound that inhibits 50% of growth of Compound was tested for its cytotoxicity by inhibiting the growth of; settings: Homo sapiens

SMILES	IC50 (A549 [1])	IC50 (MCF7)	IC50 (A549 [2])	IC50 (A-431)	IC50 (A549 [3])
CSSCCC(=O)O[C@H]1C(=O)[C@@]2(C)[C@H]([C@H](OC(=O)c3cccc(Cl)c3)[C@]3(O)C[C@H](OC(=O)[C@H](O)[C@H](C=C(C)C)NC(=O)OC(C)(C)C)C(C)=C1C3(C)C)[C@]1(OC(C)=O)CO[C@@H]1C[C@@H]2O	290 pM	80 pM	–	–	–
CSSCCC(=O)O[C@H]1C(=O)[C@@]2(C)[C@H]([C@H](OC(=O)c3cc(F)cc(F)c3)[C@]3(O)C[C@H](OC(=O)[C@H](O)[C@H](C=C(C)C)NC(=O)OC(C)(C)C)C(C)=C1C3(C)C)[C@]1(OC(C)=O)CO[C@@H]1C[C@@H]2O	–	150 pM	360 pM	–	–
CSSCCC(=O)O[C@H]1C[C@H]2OC[C@@]2(OC(C)=O)[C@H]2[C@H](OC(=O)c3ccccc3)[C@]3(O)C[C@H](OC(=O)[C@H](O)[C@H](C=C(C)C)NC(=O)OC(C)(C)C)C(C)=C([C@@H](O)C(=O)[C@]12C)C3(C)C	–	–	200 pM	300 pM	–
CCC(=O)O[C@H]1C(=O)[C@@]2(C)[C@H]([C@H](OC(=O)c3ccccc3)[C@]3(O)C[C@H](OC(=O)[C@H](O)[C@H](CC(C)C)NC(=O)CCSSC)C(C)=C1C3(C)C)[C@]1(OC(C)=O)CO[C@@H]1C[C@@H]2O	–	–	> 3000 pM	> 3000 pM	–
CC(=O)O[C@H]1C(=O)[C@@]2(C)[C@H]([C@H](OC(=O)c3cc(F)cc(F)c3)[C@]3(O)C[C@H](OC(=O)[C@H](O)[C@H](C=C(C)C)NC(=O)OC(C)(C)C)C(C)=C1C3(C)C)[C@]1(OC(C)=O)CO[C@@H]1C[C@@H]2O	–	40 pM	–	–	100 pM
COc1ccc(OC)c(C(=O)O[C@H]2[C@@H]3[C@]4(OC(C)=O)CO[C@@H]4C[C@H](O)[C@@]3(C)C(=O)[C@H](OC(C)=O)C3=C(C)[C@@H](OC(=O)[C@H](O)[C@H](C=C(C)C)NC(=O)OC(C)(C)C)C[C@]2(O)C3(C)C)c1	–	30 pM	30 pM	–	–
CC(=O)O[C@H]1C(=O)[C@@]2(C)[C@H]([C@H](OC(=O)c3cccc(N(C)C)c3)[C@]3(O)C[C@H](OC(=O)[C@H](O)[C@H](C=C(C)C)NC(=O)OC(C)(C)C)C(C)=C1C3(C)C)[C@]1(OC(C)=O)CO[C@@H]1C[C@@H]2O	–	1000 pM	1000 pM	–	–
CC(=O)O[C@H]1C(=O)[C@@]2(C)[C@H]([C@H](OC(=O)c3cccc(Cl)c3)[C@]3(O)C[C@H](OC(=O)[C@H](O)[C@H](C=C(C)C)NC(=O)OC(C)(C)C)C(C)=C1C3(C)C)[C@]1(OC(C)=O)CO[C@@H]1C[C@@H]2O	–	20 pM	30 pM	–	–
CSSCCC(=O)O[C@H]1C(=O)[C@@]2(C)[C@H]([C@H](OC(=O)c3cccc(N(C)C)c3)[C@]3(O)C[C@H](OC(=O)[C@H](O)[C@H](C=C(C)C)NC(=O)OC(C)(C)C)C(C)=C1C3(C)C)[C@]1(OC(C)=O)CO[C@@H]1C[C@@H]2O	–	3000 pM	> 3000 pM	–	–
CSSc1cccc(C(=O)O[C@H]2[C@@H]3[C@]4(OC(C)=O)CO[C@@H]4C[C@H](O)[C@@]3(C)C(=O)[C@H](OC(C)=O)C3=C(C)[C@@H](OC(=O)[C@H](O)[C@H](C=C(C)C)NC(=O)OC(C)(C)C)C[C@]2(O)C3(C)C)c1	–	–	> 3000 pM	> 3000 pM	–
CSSCCC(=O)O[C@@H](C(=O)O[C@H]1C[C@@]2(O)[C@@H](OC(=O)c3ccccc3)[C@@H]3[C@]4(OC(C)=O)CO[C@@H]4C[C@H](O)[C@@]3(C)C(=O)[C@H](OC(C)=O)C(=C1C)C2(C)C)[C@H](C=C(C)C)NC(=O)OC(C)(C)C	–	–	900 pM	> 3000 pM	–
COc1ccc(OC)c(C(=O)O[C@H]2[C@@H]3[C@]4(OC(C)=O)CO[C@@H]4C[C@H](O)[C@@]3(C)C(=O)[C@H](OC(=O)CCSSC)C3=C(C)[C@@H](OC(=O)[C@H](O)[C@H](C=C(C)C)NC(=O)OC(C)(C)C)C[C@]2(O)C3(C)C)c1	–	40 pM	80 pM	–	–
COc1cccc(C(=O)O[C@H]2[C@@H]3[C@]4(OC(C)=O)CO[C@@H]4C[C@H](O)[C@@]3(C)C(=O)[C@H](OC(C)=O)C3=C(C)[C@@H](OC(=O)[C@H](O)[C@H](C=C(C)C)NC(=O)OC(C)(C)C)C[C@]2(O)C3(C)C)c1	–	20 pM	40 pM	–	–
COc1cccc(C(=O)O[C@H]2[C@@H]3[C@]4(OC(C)=O)CO[C@@H]4C[C@H](O)[C@@]3(C)C(=O)[C@H](OC(=O)CCSSC)C3=C(C)[C@@H](OC(=O)[C@H](O)[C@H](C=C(C)C)NC(=O)OC(C)(C)C)C[C@]2(O)C3(C)C)c1	–	38 pM	100 pM	–	–
CSSCCC(=O)N[C@@H](CC(C)C)[C@@H](O)C(=O)O[C@H]1C[C@@]2(O)[C@@H](OC(=O)c3ccccc3)[C@@H]3[C@]4(OC(C)=O)CO[C@@H]4C[C@H](O)[C@@]3(C)C(=O)[C@H](OC(=O)N3CCOCC3)C(=C1C)C2(C)C	–	–	> 3000 pM	2800 pM	–
